Reference: ChEMBL document CHEMBL4406846, “Development of novel multipotent compounds modulating endocannabinoid and dopaminergic systems” (Eur J Med Chem, 2019)
Values after ≈ are worked out from the molar mass of the structure shown. Active and inactive are the calls of the source. The calls are words filed in the database; no cut-off is given here.

What was measured:
D(2) dopamine receptor = D(2) dopamine receptor (Homo sapiens, UniProt P14416); assay: Displacement of [3H]-spiperone from human D2 receptor expressed in CHO cells co-expressing Galpha16 incubated for 120 mins by liquid scintillation counting method; assay type: cell-based
Summary of the method: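 Membranes from CHO cells expressing hD2 with Gα16; 2 μg protein/well, 0.08 nM [³H]-spiperone final, 23 °C for 120 min. Stopped by rapid filtration on PEI-soaked GF/B filters, bound radioactivity counted; Ki by Cheng-Prusoff; at least three experiments.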

D(3) dopamine receptor = D(3) dopamine receptor (Homo sapiens, UniProt P35462); assay: Displacement of [3H]-spiperone from human D3 receptor expressed in CHO cells co-expressing Galpha16 incubated for 120 mins by liquid scintillation counting method; assay type: cell-based
[1] = target: T1, Fatty-acid amide hydrolase 1 (Mus musculus, UniProt O08914); assay: Inhibition of FAAH in mouse brain membranes assessed as inhibitory constant using [14C]-AEA as substrate incubated for 15 mins by scintillation counting method; assay type: cell membranes
T1 sequence (O08914 whole entry): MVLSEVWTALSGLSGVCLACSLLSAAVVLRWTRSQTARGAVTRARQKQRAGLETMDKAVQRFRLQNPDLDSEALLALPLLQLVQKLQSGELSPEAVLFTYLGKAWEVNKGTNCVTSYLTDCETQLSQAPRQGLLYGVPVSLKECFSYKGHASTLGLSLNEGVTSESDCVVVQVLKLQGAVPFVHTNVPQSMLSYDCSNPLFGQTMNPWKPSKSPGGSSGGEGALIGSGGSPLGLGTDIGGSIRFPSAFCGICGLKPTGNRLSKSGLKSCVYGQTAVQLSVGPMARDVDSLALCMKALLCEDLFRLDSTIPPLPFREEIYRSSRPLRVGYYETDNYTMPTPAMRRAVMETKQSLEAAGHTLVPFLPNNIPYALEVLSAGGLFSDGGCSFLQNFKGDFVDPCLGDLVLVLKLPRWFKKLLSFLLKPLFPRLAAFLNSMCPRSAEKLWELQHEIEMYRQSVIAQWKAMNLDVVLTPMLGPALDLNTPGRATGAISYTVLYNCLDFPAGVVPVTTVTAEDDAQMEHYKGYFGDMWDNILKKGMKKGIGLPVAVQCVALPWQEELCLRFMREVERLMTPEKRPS
Summary of the method: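 Mouse brain incubated with 10 μM [¹⁴C]AEA at 37 °C for 15 min, pH 9.0, compound added to the medium. Stopped with chloroform/methanol 2:1; [¹⁴C]ethanolamine released into the aqueous phase measured. Mean of at least three experiments.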

[2] = target: T1, Fatty-acid amide hydrolase 1; assay: Inhibition of FAAH in mouse brain membranes using [14C]-AEA as substrate incubated for 15 mins by scintillation counting method; assay type: cell membranes
[3] = target: Voltage-gated inwardly rectifying potassium channel KCNH2 (Homo sapiens, UniProt Q12809); assay: Inhibition of human ERG expressed in HEK293 cells […] by patch clamp assay; assay type: cell-based
Summary of the method: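 HEK293 cells stably expressing hERG under a tetracycline-inducible promoter (10 μg/mL tetracycline for 24, 48 or 72 h). Automated patch clamp, tail current; 0.1, 1 and 10 μM in 0.1% DMSO after 3 min vehicle, 5 min exposure. Residual current vs vehicle gives % inhibition; IC50 estimated; at least two cells.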

[4] = Metabolic stability in human liver microsomes assessed as half life at 5 uM incubated for 60 mins by UV-Vis spectrophotometry; assay type: ADME, Microsome
[5] = Metabolic stability in rat liver microsomes assessed as half life at 5 uM incubated for 60 mins by UV-Vis spectrophotometry; assay type: ADME, Microsome
IMR-32 [6] = assay: Antiinflammatory activity in human IMR32 cells assessed as reduction in LPS-induced NF-kappaB-DNA binding at 0.5 and 1 uM preincubated for 24 hrs followed by LPS stimulation and measured after 30 mins by ELISA; assay type: functional, cell-based
Summary of the method: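 IMR 32 cells pre-treated 24 h at 0.5 and 1 μM, then challenged with 100 μg/mL LPS for 30 min; NF-κB p65 binding of nuclear extracts to the DNA consensus sequence measured. Mean ± SEM of 3 independent experiments.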

U373 MG = assay: Cytotoxicity against human U373MG cells assessed as cell viability incubated for 24 hrs by neutral red uptake based assay; design: species or system U-373MG ATCC
Summary of the method: (§1)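 NIH3T3 or U-373-MG cells grown in DMEM with 10% FCS at 37 °C, 5% CO2; compound from DMSO stock diluted in complete medium, 4–100 μM, 24 h. Viability by Neutral Red Uptake (3 h NR loading, acetic acid/ethanol extraction, A540), normalised to % control; IC50 reported. Three experiments in six replicates, Student's t test.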

[7] = Metabolic stability in human liver microsomes assessed as apparent decay constant at 5 uM incubated for 60 mins by UV-Vis spectrophotometry; assay type: ADME, Microsome; details: 1 h
[8] = Metabolic stability in rat liver microsomes assessed as apparent decay constant at 5 uM incubated for 60 mins by UV-Vis spectrophotometry; assay type: ADME, Microsome; details: 1 h
IMR-32 [9] = assay: Cytotoxicity against human IMR32 cells at 0.1 to 50 uM incubated for 24 hrs by LDH release assay; assay type: cell-based; details: imr-32, 24 h
Summary of the method: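 IMR 32 cells exposed 24 h to 0.1, 0.5, 1, 5, 10 and 50 μM; LDH release expressed as percent of maximal release from Triton X-100-treated cells (100%). Samples run at least in triplicate, mean ± SD.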

[10] = Solubility of compound in DMSO at pH 3 incubated for […] by HPLC/UV/DAD analysis; assay type: physicochemical
Summary of the method: (§2)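 10 mM DMSO stock diluted to 250 μM (2.5% DMSO) in 50 mM acetic acid (pH 3.0) or 50 mM PBS (pH 7.4). Shaken 24 h at 25 °C, filtered, diluted 1:2 and quantified by HPLC-UV at 254 nm against a 250 μM standard; triplicate average.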

NIH3T3 = assay: Cytotoxicity against mouse NIH/3T3 cells assessed as cell viability incubated for 24 hrs by neutral red uptake based assay; details: NIH3T3, 24 h; summary of the method: as §1
[11] = Metabolic stability in human liver microsomes assessed as intrinsic clearance at 5 uM incubated for 60 mins by UV-Vis spectrophotometry; assay type: ADME, Microsome; details: read-out: CLH
IMR-32 [12] = assay: Antiinflammatory activity in human IMR32 cells assessed as reduction in LPS-induced NF-kappaB-DNA binding at 0.5 and 1 uM preincubated for 24 hrs followed by LPS stimulation and measured after 30 mins by immunoblot analysis; assay type: functional, cell-based
[13] = Retention time of compound in human liver microsomes incubated for 30 mins by HPLC analysis; assay type: ADME, Microsome; details: 0.5 h
[14] = target: T2, Monoglyceride lipase (Mus musculus) (UniProt O35678); assay: Inhibition of MAGL in mouse brain assessed as release of [3H]glycerol using [3H]-2-OG as substrate incubated for 30 mins by scintillation counting method; assay type: tissue-based
T2 sequence (whole entry): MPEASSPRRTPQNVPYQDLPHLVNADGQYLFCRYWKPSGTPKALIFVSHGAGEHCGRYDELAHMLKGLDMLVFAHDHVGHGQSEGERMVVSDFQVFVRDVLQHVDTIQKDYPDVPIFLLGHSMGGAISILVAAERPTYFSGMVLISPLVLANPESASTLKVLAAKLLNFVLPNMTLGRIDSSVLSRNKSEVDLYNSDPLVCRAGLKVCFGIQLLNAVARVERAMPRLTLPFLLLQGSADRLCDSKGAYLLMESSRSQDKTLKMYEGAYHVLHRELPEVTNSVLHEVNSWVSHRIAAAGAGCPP
Summary of the method: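 Mouse brain homogenised in 50 mM sodium phosphate pH 8.0 with 0.32 M sucrose, spun sequentially up to 100,000×g. Final supernatant incubated with 10 μM [³H]2-OG at 37 °C for 30 min; stopped with chloroform/methanol and aqueous [³H]glycerol scintillation-counted.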

[15] = target: Cannabinoid receptor 1 (Mus musculus) (UniProt P47746); assay: Displacement of [3H]CP55, 940 from mouse brain membrane CB1 receptor
Summary of the method: (§3)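 Mouse brain membrane fraction (18000×g pellet) in 50 mM Tris-HCl, 2 mM Tris-EDTA, 3 mM MgCl2, pH 7.4. Rapid filtration binding with the agonist [³H]CP55,940; nonspecific binding defined with 1 μM unlabelled agonist; compound added directly to the incubation.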

[16] = Metabolic stability in rat liver microsomes assessed as intrinsic clearance at 5 uM incubated for 60 mins by UV-Vis spectrophotometry; assay type: ADME, Microsome; details: read-out: CLH
[17] = Chemical stability of compound in DMSO assessed as remaining compound at pH 3 incubated for 24 hrs by HPLC/UV/DAD analysis; assay type: physicochemical; details: read-out: Stability
Summary of the method: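 Samples at 250 μM (2.5% DMSO) in 50 mM acetic acid, pH 3.0, held 24 h at 25 °C. HPLC/UV/DAD peak area at 254 nm after 24 h divided by area at T0 × 100; triplicate average.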

[18] = Solubility of compound in DMSO at pH 7.4 incubated for […] by HPLC/UV/DAD analysis; assay type: physicochemical; summary of the method: as §2
[19] = target: Cannabinoid receptor 2 (Mus musculus) (UniProt P47936); assay: Displacement of [3H]CP55, 940 from mouse brain membrane CB2 receptor; summary of the method: as §3
Cannabinoid receptor 2 (Mus musculus), sequence (P47936 whole entry): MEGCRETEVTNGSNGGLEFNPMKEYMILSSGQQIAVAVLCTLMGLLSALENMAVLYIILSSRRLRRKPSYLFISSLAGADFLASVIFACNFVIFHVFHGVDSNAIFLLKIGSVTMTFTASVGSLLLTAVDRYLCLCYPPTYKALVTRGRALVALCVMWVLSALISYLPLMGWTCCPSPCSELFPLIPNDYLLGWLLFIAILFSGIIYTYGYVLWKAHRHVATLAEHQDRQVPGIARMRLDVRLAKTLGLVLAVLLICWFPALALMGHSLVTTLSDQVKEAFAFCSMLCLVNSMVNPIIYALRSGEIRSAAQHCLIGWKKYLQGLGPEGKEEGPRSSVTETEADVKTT

D(3) dopamine receptor, sequence (P35462 whole entry): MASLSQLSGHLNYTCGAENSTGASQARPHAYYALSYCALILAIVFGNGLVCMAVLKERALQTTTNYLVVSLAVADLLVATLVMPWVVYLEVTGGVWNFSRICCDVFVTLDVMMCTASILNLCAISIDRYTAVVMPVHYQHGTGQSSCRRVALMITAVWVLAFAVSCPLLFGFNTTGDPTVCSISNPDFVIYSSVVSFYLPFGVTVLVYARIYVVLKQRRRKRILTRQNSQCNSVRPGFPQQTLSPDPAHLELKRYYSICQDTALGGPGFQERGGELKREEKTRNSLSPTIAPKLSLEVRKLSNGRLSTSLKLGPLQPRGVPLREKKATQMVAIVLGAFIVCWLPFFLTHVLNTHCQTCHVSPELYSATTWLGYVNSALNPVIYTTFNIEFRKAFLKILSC
Voltage-gated inwardly rectifying potassium channel KCNH2, sequence (Q12809 whole entry): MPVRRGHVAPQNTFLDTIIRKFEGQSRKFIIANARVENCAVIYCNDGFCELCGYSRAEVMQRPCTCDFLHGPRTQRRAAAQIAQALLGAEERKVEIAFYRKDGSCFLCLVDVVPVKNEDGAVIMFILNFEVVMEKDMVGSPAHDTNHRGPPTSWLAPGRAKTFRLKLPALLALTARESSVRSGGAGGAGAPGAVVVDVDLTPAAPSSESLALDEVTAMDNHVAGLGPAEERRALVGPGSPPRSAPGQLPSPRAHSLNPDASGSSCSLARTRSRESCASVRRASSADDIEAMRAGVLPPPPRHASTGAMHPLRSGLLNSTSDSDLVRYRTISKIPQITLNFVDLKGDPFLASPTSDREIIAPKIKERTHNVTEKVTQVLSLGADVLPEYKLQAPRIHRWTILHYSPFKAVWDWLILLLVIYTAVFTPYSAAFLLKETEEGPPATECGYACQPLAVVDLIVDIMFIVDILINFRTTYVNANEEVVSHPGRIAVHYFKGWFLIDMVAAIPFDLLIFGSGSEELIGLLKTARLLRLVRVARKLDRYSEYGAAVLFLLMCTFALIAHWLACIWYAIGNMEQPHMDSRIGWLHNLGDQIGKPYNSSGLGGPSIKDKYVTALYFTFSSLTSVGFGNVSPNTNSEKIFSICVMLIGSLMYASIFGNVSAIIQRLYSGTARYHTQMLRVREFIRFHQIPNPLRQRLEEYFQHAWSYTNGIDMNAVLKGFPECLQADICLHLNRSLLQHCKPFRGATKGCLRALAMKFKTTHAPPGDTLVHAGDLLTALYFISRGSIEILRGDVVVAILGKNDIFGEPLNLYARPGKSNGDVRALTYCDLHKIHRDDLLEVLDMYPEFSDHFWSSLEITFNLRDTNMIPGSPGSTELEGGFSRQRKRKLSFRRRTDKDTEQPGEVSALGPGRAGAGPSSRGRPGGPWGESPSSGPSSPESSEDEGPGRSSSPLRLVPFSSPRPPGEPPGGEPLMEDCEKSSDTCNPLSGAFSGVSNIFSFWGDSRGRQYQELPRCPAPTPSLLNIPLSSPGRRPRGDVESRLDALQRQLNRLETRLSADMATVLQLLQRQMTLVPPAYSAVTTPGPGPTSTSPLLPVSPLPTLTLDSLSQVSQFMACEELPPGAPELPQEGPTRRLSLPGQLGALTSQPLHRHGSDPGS
D(2) dopamine receptor, sequence (P14416 whole entry): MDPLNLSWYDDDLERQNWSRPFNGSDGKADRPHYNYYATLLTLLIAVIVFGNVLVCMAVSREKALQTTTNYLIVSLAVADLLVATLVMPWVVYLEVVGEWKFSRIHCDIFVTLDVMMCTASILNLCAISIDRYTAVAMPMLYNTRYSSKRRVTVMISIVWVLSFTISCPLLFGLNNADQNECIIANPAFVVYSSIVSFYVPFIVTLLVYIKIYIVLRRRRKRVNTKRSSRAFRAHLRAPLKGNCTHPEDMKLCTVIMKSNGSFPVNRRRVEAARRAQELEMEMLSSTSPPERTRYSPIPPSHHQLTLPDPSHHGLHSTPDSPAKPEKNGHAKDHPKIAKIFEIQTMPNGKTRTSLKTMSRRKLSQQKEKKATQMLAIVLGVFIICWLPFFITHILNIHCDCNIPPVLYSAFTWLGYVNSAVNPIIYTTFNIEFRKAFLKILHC
Cannabinoid receptor 1 (Mus musculus), sequence (P47746 whole entry): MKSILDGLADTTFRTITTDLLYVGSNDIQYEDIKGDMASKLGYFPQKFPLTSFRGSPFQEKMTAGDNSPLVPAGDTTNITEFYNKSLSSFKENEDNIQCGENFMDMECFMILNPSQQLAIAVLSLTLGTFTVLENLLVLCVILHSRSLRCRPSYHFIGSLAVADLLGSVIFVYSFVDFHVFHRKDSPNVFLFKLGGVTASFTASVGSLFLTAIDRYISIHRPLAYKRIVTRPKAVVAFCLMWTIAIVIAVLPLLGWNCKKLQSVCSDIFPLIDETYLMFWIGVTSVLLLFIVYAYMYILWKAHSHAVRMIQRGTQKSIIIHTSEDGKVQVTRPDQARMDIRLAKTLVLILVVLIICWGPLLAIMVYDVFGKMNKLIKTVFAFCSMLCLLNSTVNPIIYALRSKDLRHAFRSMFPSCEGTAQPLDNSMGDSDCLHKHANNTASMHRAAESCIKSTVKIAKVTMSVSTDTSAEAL

SMILES	Ki (D(2) dopamine receptor) [nM]	Ki (D(3) dopamine receptor) [nM]	Ki [1] [nM]	IC50 [2] [nM]	IC50 [3] [nM]	also measured
Cn1c(C(N)=O)ccc1-c1cccc(OC(=O)NCCN2CCN(c3ccccc3)CC2)c1	56	76	203	791	6400	–
NC(=O)c1ccn(-c2cccc(OC(=O)NCCCN3CCN(c4ccccc4)CC3)c2)c1	66	34	25	94	3500	–
Cc1cc(C(N)=O)c(-c2cccc(OC(=O)NCCN3CCN(c4ccccc4)CC3)c2)o1	138	105	0.23	0.89	< 100	half-life at 5 µM [4]: 24.4 min; half-life at 5 µM [5]: 19.9 min; Activity (IMR-32 [6]): Active; IC50 (U373 MG): 23000 nM; K [7]: 0.02842 ×10⁻¹ /min; K [8]: 0.03482 ×10⁻¹ /min; Activity (IMR-32 [9]): Non-Toxic; solubility [10]: 991 µM (≈ 444 µg/mL); IC50 (NIH3T3): 68000 nM; microsomal CLint at 5 µM [11]: 47.4 µL/min/mg; Activity (IMR-32 [12]): Active; Retention_time [13]: 9.004 min; inhibition [14]: inactive; inhibition [15]: inactive; microsomal CLint at 5 µM [16]: 59.2 µL/min/mg; pIC50 ([3]; hek293): > 7; remaining at 24 h [17]: 99.9%; solubility [18]: 2 µM (≈ 0.897 µg/mL); inhibition [19]: inactive
NC(=O)c1cn(-c2cccc(OC(=O)NCCN3CCN(c4ccccc4)CC3)c2)nn1	–	–	194	757	–	–
Cc1cc(C(N)=O)c(-c2cccc(OC(=O)NCCN3CCN(c4ccccc4)CC3)c2)n1C	–	–	46	175	–	–
